These results are taken from ChEMBL document CHEMBL4190262, “Tuning of β-glucosidase and α-galactosidase inhibition by generation and in situ screening of a library of pyrrolidine-triazole hybrid molecules” (Eur J Med Chem, 2017).

Experiment [1] concerns Prunus dulcis. The experiment is described as follows: Inhibition of almond beta-glucosidase at 10 uM using p-nitrophenyl glycopyranoside preincubated for 5 mins followed by substrate addition measured after 20 mins by visible absorption spectroscopic method relative to control. The essentials:
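Crude click-reaction products screened in situ. Azide (final 15 mM) was reacted with each alkyne using sodium ascorbate/CuSO4 in tBuOH–H2O for 24 h at rt, then diluted with water. Tested at 10 μM per well, assuming quantitative conversion, against almond β-glucosidase at pH 5, 37 °C. p-Nitrophenyl glycoside read-out at 405 nm.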

In experiment [2] the target is T1, Alpha-galactosidase A (Homo sapiens) (UniProt P06280).
T1 sequence (whole entry): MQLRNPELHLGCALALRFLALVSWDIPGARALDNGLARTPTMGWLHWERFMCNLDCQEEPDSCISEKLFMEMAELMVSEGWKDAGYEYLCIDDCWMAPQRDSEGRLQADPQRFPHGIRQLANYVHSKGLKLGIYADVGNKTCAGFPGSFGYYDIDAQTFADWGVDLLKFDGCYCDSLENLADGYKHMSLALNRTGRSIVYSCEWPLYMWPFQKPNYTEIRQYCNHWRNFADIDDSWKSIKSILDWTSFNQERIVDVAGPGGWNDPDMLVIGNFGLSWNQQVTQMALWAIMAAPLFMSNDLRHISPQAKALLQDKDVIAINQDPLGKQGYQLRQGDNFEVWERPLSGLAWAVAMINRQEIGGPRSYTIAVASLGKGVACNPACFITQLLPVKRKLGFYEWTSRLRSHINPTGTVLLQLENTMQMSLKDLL
Kind of experiment: Inhibition of human lysosomal alpha-galactosidase A at 1 mM using 4-methylumbelliferyl-alpha-D-galactopyranoside as substrate preincubated for 45 mins followed by substrate addition measured after 30 mins by fluorescence spectroscopic method relative to control. Put shortly:
(§1)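 Enzyme in 100 mM McIlvaine buffer pH 5.2 with 0.25% sodium taurocholate and 0.1% Triton X-100, with inhibitor. Preincubated at 0 °C for 45 min, then started with 3 mM 4-methylumbelliferyl glycoside substrate solution and incubated 30 min at 37 °C. Stopped with 400 mM glycine-NaOH pH 10.6. 4-Methylumbelliferone fluorescence read at ex 362/em 450 nm.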

The next experiment deals with T2, Beta-galactosidase (Bos taurus, UniProt Q58D55).
T2 sequence (Q58D55 whole entry): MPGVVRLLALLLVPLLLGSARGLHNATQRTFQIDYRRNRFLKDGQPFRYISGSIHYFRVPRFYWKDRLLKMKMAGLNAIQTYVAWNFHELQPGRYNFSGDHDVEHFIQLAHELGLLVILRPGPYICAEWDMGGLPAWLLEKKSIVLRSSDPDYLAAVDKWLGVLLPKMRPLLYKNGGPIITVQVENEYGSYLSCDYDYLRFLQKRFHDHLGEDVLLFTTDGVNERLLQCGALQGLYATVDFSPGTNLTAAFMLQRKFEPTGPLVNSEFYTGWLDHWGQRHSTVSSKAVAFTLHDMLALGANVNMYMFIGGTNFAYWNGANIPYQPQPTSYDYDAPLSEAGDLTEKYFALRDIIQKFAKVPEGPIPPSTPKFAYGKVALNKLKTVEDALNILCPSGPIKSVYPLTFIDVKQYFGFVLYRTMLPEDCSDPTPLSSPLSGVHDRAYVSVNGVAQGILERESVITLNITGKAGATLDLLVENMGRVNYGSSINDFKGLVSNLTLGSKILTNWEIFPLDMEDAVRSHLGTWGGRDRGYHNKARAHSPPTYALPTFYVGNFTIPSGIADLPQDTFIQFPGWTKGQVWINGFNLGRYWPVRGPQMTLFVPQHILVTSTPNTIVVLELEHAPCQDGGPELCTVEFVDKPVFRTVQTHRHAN
Kind of experiment: Inhibition of bovine liver beta-galactosidase using p-nitrophenyl glycopyranoside preincubated for 5 mins followed by substrate addition measured after 20 mins by visible absorption spectroscopic method. Put shortly:
(§2)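 IC50 determined only for compounds giving ≥80% inhibition at 1 mM, read from plots of % inhibition versus inhibitor concentration. p-Nitrophenyl glycopyranoside substrate (10 mM solution) at the enzyme's optimal pH, with 0.01–0.5 units/mL enzyme. 5 min rt preincubation with enzyme, then 20 min at 37 °C. Borate stop (pH 9.8), absorbance at 405 nm. Duplicates averaged.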

The species entered for the next experiment is Bos taurus. The experiment is described as follows: Inhibition of bovine liver beta-glucosidase at 1 mM using p-nitrophenyl glycopyranoside preincubated for 5 mins followed by substrate addition measured after 20 mins by visible absorption spectroscopic method relative to control. The essentials:
(§3)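 Test compound at 1 mM in well. Mix: 0.01–0.5 units/mL enzyme plus 10 mM p-nitrophenyl glycopyranoside (aqueous solution), buffered to the enzyme's optimal pH. Enzyme and inhibitor preincubated 5 min at rt. Substrate then added and incubated 20 min at 37 °C. Stopped with sodium borate (pH 9.8). p-Nitrophenolate read at 405 nm. Duplicates averaged.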

The target in experiment [3] is T3, Lysosomal acid glucosylceramidase (Homo sapiens, UniProt P04062).
T3 sequence (P04062 whole entry): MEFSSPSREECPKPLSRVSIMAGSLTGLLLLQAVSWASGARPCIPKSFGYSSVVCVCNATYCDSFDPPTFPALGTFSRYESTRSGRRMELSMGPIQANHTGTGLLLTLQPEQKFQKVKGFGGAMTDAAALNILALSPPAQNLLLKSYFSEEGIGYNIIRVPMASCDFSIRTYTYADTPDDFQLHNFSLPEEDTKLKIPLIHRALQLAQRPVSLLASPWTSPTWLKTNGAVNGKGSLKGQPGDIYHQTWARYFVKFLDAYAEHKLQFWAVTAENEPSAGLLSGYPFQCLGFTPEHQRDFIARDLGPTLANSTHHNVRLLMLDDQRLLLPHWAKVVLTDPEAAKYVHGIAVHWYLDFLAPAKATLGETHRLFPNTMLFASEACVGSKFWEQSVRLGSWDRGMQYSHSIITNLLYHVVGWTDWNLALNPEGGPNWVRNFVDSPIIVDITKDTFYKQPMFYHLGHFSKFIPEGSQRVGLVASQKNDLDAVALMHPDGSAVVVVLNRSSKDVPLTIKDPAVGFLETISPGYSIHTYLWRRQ
The experiment is described as follows: Inhibition of human lysosomal beta-glucocerebrosidase using 4-methylumbelliferyl-beta-D-glucopyranoside as substrate preincubated for 45 mins followed by substrate addition measured after 30 mins by fluorescence spectroscopic method. The essentials:
as §1

Experiment [4] in a line: Inhibition of almond beta-glucosidase using p-nitrophenyl glycopyranoside preincubated for 5 mins followed by substrate addition measured after 20 mins by visible absorption spectroscopic method. On the set-up: species or system Prunus dulcis. The essentials:
as §2

In experiment [5] the target is Alpha-galactosidase (Coffea arabica) (UniProt Q42656). Kind of experiment: Inhibition of coffee beans alpha-galactosidase at 1 mM using p-nitrophenyl glycopyranoside preincubated for 5 mins followed by substrate addition measured after 20 mins by visible absorption spectroscopic method relative to control. Put shortly:
as §3

For experiment [6], the system named is Prunus dulcis. Kind of experiment: Inhibition of almond beta-glucosidase at 1 mM using p-nitrophenyl glycopyranoside preincubated for 5 mins followed by substrate addition measured after 20 mins by visible absorption spectroscopic method relative to control. The essentials: as §3
Another experiment deals with Alpha-galactosidase (Coffea arabica, UniProt Q42656). Kind of experiment: Inhibition of coffee beans alpha-galactosidase using p-nitrophenyl glycopyranoside preincubated for 5 mins followed by substrate addition measured after 20 mins by visible absorption spectroscopic method. The essentials:
as §2

Experiment [7] deals with Alpha-galactosidase (Coffea arabica) (UniProt Q42656). Kind of experiment: Inhibition of coffee beans alpha-galactosidase at 50 uM using p-nitrophenyl glycopyranoside preincubated for 5 mins followed by substrate addition measured after 20 mins by visible absorption spectroscopic method relative to control. The essentials:
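Crude triazoles from in situ CuAAC (ascorbate/CuSO4, 24 h rt, water-diluted) were screened at 50 μM per well, assuming full conversion. Enzyme was coffee bean α-galactosidase at pH 6, 37 °C, with p-nitrophenyl glycoside substrate and 405 nm read-out. Blanks of CuSO4, ascorbate and each alkyne were run.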

The target of another experiment is T4, Alpha-galactosidase A (Homo sapiens, UniProt P06280).
T4 sequence (P06280 whole entry): T1 sequence (whole entry)
Kind of experiment: Inhibition of human lysosomal alpha-galactosidase A using 4-methylumbelliferyl-alpha-D-galactopyranoside as substrate preincubated for 45 mins followed by substrate addition measured after 30 mins by fluorescence spectroscopic method. Put shortly: as §1

Experiment [8] can be described thus: Inhibition of bovine liver beta-glucosidase using p-nitrophenyl glycopyranoside preincubated for 5 mins followed by substrate addition measured after 20 mins by visible absorption spectroscopic method. On the set-up: species or system Bos taurus. Put shortly: as §2
Experiment [9] is described as follows: Selectivity ratio of IC50 for human lysosomal alpha-galactosidase A to IC50 for coffee beans alpha-galactosidase.

Molecules are shown by their SMILES.

Chain of Alpha-galactosidase (Coffea arabica) (Q42656 16-378 limits assumed): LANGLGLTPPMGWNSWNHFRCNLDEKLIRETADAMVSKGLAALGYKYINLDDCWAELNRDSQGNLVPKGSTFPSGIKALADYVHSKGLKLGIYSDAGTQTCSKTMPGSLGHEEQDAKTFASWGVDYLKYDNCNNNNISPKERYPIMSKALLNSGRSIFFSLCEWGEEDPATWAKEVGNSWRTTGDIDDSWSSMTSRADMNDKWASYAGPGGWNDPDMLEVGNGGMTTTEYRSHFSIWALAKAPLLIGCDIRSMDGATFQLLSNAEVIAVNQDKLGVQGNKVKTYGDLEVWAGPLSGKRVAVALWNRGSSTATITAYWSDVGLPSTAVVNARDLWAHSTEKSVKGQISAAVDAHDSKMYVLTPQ
Chain of Alpha-galactosidase (Q42656 whole entry): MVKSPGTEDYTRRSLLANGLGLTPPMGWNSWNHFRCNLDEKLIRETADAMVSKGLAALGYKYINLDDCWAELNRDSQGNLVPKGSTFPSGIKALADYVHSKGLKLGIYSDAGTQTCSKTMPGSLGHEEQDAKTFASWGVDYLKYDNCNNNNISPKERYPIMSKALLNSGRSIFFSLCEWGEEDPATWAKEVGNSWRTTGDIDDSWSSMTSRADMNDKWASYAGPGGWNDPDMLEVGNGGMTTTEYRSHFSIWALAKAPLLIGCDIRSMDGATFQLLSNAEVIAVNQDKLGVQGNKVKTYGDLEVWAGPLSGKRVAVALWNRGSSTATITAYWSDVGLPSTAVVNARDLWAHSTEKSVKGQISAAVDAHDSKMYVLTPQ

The term inhibition denotes the relative decrease from the control value, in per cent. Broadly, the IC50 is the concentration at which inhibition is half-maximal. A higher IC50 goes with a need for much substance. Take `C[Si](C)(C)Cc1cn(C[C@@H]2NC[C@@H](O)[C@H]2O)nn1`: the inhibition with Prunus dulcis [1] is 65%; in [2], < 50%; in the experiment filed under Bos taurus, < 50%; in experiment [5], < 50%. For the same compound, the concentration for half-maximal inhibition (IC50) on Beta-galactosidase amounted to 151 µM; in [3], 19 µM; in [4], 7 µM.

For the compound `OCc1ccc(-c2cn(C[C@H]3NC[C@@H](O)[C@H]3O)nn2)cc1`, the inhibition is < 50% with Prunus dulcis [6] and 66% in experiment [7]. Further, the IC50 on Alpha-galactosidase came out at 14 µM; on Beta-galactosidase, 268 µM; on Alpha-galactosidase A, 159 µM; in experiment [3], 187 µM; in [8], 888 µM. Besides, the Ratio IC50 in [9] was found to be 10.

As to `COc1ccc(-c2cn(C[C@H]3NC[C@@H](O)[C@H]3O)nn2)cc1`, the inhibition was < 50% in the experiment on Prunus dulcis [6] and 67% in [7]. The IC50 against Alpha-galactosidase came out at 13 µM; at Beta-galactosidase, 338 µM; against Alpha-galactosidase A it was 185 µM; in experiment [3], 31 µM; in [8] it was 887 µM. Further, the Ratio IC50 in [9] was 10.
